According to ChEMBL document CHEMBL2440006, “Mastering tricyclic ring systems for desirable functional cannabinoid activity” (Eur J Med Chem, 2013):
Calls of active or inactive are those of the source. The calls are words filed in the database; no cut-off is given here.

Target: T1, Cannabinoid receptor 2 (Homo sapiens, UniProt P34972)
Assay: Displacement of [3H]-CP55940 from human CB2 receptor expressed in HEK293 cells after 1.5 hrs by microbeta liquid scintillation counting analysis
Type: cell-based
Details: read-out: Ki
Summary of the method: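 Membranes from rat brain homogenate (CB1) or HEK293 cells expressing human CB2. GF/B filtration, then scintillation counting. IC50 by three-parameter logistic fit, Ki by Cheng-Prusoff. Three experiments in triplicate.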

T1 sequence (P34972 whole entry): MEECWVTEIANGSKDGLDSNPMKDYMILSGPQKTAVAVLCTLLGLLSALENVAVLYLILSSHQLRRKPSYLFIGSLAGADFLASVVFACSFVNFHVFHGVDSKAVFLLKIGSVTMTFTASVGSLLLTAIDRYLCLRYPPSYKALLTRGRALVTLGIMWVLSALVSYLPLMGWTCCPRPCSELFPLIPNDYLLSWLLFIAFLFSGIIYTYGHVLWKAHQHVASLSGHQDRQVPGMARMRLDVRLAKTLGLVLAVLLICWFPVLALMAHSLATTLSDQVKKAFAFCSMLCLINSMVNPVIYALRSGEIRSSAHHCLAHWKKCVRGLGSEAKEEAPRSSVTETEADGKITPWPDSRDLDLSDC

| Structure (SMILES) | Ki |
| --- | --- |
| O=C(c1ccc2c(c1)c1ccccc1n2CC1CCOCC1)N1CCCCC1 | 20 nM |
| CC(C)(C)OC(=O)NCCCn1c2ccccc2c2cc(C(=O)N3CCCCC3)ccc21 | 2690 nM |
| CCCCCCn1c2ccccc2c2cc(C(=O)N3CCCCC3)ccc21 | 96 nM |
| CCCCCn1c2ccccc2c2cc(C(=O)N3CCS(=O)(=O)CC3)ccc21 | 225 nM |
| CCCCCn1c2ccccc2c2cc(C(=S)N3CCCCC3)ccc21 | 49.6 nM |
| O=C(c1ccc2c(c1)c1ccccc1n2CCCCl)N1CCCCC1 | 88 nM |
| CCCCCn1c2ccccc2c2cc(C(=O)N3CCN(C)CC3)ccc21 | 35.4 nM |
| CCCCCn1c2ccccc2c2cc(C(=O)CN3CCN(C)CC3)ccc21 | 398 nM |
| O=C(c1ccc2c(c1)c1ccccc1n2CCCN1CCS(=O)(=O)CC1)N1CCCCC1 | 249 nM |
| CCCn1c2ccccc2c2cc(C(=O)N3CCCCC3)ccc21 | 521 nM |
| CCCCCn1c2ccccc2c2cc(CN3CCCCC3)ccc21 | 370 nM |
| COCCCn1c2ccccc2c2cc(C(=O)N3CCCCC3)ccc21 | 83 nM |
| CCCCCn1c2ccccc2c2cc(C(=O)c3ccccc3)ccc21 | 101 nM |
| CCCCn1c2ccccc2c2cc(C(=O)N3CCCCC3)ccc21 | 264 nM |
| O=C(c1ccc2c(c1)c1ccccc1n2Cc1ccccn1)N1CCCCC1 | 215 nM |
| CCCCCn1c2ccccc2c2cc(C(=O)CN3CCCCC3)ccc21 | 1090 nM |
| CCCCCn1c2ccccc2c2cc(C(=O)OCc3ccncc3)ccc21 | 1390 nM |
| CCOC(=O)CCn1c2ccccc2c2cc(C(=O)N3CCCCC3)ccc21 | 1310 nM |
| CCCCCn1c2ccccc2c2cc(C(=O)N(CC)CC)ccc21 | 51.8 nM |
| COC(=O)CCCn1c2ccccc2c2cc(C(=O)N3CCCCC3)ccc21 | 208 nM |
| CCCCCn1c2ccccc2c2cc(C(=O)NN3CCCCC3)ncc21 | 171 nM |
| CCCCCn1c2ccccc2c2cc(C(=O)N3CCCCC3)ccc21 | 73 nM |
| CCCCCn1c2ccccc2c2cc(C(=O)NN3CCCCC3)ccc21 | 1610 nM |

Target: T1, Cannabinoid receptor 2
Assay: Induction of human CB2 receptor internalization expressed in HEK293 cells at 10 uM relative to CP55940
Type: cell-based
Details: not given
Summary of the method: (§1)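 Cells stably expressing human CB1 or human CB2 receptors, exposed to test compound alone. […] Mean of two determinations.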

| Structure (SMILES) | Activity |
| --- | --- |
| CCCCCn1c2ccc(C(=O)N3CCCCC3)cc2c2ccc(OC)cc21 | -1.1% |
| O=C(c1ccc2c(c1)c1ccccc1n2CC1CCOCC1)N1CCCCC1 | 86.2% |
| CCCCCCn1c2ccccc2c2cc(C(=O)N3CCCCC3)ccc21 | 77% |
| CCCCCn1c2ccccc2c2cc(C(=O)N3CCS(=O)(=O)CC3)ccc21 | 91.5% |
| CCCCCn1c2ccccc2c2cc(C(=S)N3CCCCC3)ccc21 | 63% |
| O=C(c1ccc2c(c1)c1ccccc1n2CCCCl)N1CCCCC1 | 111% |
| CCCCCn1c2ccccc2c2cc(C(=O)N3CCN(C)CC3)ccc21 | 43.9% |
| CCCCCn1c2ccccc2c2cc(CN3CCCCC3)ccc21 | 79.6% |
| COCCCn1c2ccccc2c2cc(C(=O)N3CCCCC3)ccc21 | 68.1% |
| CCCCCn1c2ccccc2c2cc(C(=O)c3ccccc3)ccc21 | 39.3% |
| CCCCn1c2ccccc2c2cc(C(=O)N3CCCCC3)ccc21 | 67.9% |
| CCCCCn1c2ccccc2c2cc(C(=O)CN3CCCCC3)ccc21 | 103% |
| CCCCCn1c2ccccc2c2cc(C(=O)N(CC)CC)ccc21 | 53.1% |
| COC(=O)CCCn1c2ccccc2c2cc(C(=O)N3CCCCC3)ccc21 | 37.3% |
| CCCCCn1c2ccccc2c2cc(C(=O)N3CCCCC3)ccc21 | 118% |

Target: T1, Cannabinoid receptor 2
Assay: Partial agonist activity at human recombinant CB2 receptor expressed in CHO cells after 1 hr by [35S]GTPgammaS binding assay relative to CP55940
Type: functional, cell-based
Details: not given
Summary of the method: (§2)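 Membranes from CHO cells expressing hCB1 or hCB2, preincubated at least 15 min on ice with 30 μM GDP solution. GTP-γ-[35S] with WGA-PVT SPA beads. Eight concentrations, 0.001–10 μM, in duplicate. Incubated 1 h at room temperature, centrifuged, then a further 1 h before counting. […] Mean of two determinations.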

| Structure (SMILES) | Emax |
| --- | --- |
| CCCCCn1c2ccccc2c2cc(C(=O)N3CCCCC3)ccc21 | 30.8% |

Target: Cannabinoid receptor 1 (Homo sapiens) (UniProt P21554)
Sequence (P21554 whole entry): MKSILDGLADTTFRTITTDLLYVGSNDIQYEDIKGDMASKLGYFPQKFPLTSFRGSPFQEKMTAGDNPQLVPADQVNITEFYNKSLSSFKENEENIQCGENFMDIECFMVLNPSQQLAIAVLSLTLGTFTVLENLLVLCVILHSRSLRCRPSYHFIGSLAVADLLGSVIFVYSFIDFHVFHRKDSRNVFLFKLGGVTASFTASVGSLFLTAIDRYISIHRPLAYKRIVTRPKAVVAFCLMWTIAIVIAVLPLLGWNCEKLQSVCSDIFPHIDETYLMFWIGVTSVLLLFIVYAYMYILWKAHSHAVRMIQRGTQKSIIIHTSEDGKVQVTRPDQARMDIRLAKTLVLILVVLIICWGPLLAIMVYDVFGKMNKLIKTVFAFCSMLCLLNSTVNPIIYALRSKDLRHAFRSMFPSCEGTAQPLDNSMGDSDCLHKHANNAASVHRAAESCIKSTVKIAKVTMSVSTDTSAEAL
Assay: Induction of human CB1 receptor internalization expressed in HEK293 cells at 10 uM relative to CP55940
Type: cell-based
Details: not given
Summary of the method: as §1

| Structure (SMILES) | Activity |
| --- | --- |
| CCCCCn1c2ccc(C(=O)N3CCCCC3)cc2c2ccc(OC)cc21 | 33.4% |
| O=C(c1ccc2c(c1)c1ccccc1n2CC1CCOCC1)N1CCCCC1 | 142% |
| CCCCCCn1c2ccccc2c2cc(C(=O)N3CCCCC3)ccc21 | 122% |
| CCCCCn1c2ccccc2c2cc(C(=O)N3CCS(=O)(=O)CC3)ccc21 | 23.9% |
| CCCCCn1c2ccccc2c2cc(C(=S)N3CCCCC3)ccc21 | 124% |
| O=C(c1ccc2c(c1)c1ccccc1n2CCCCl)N1CCCCC1 | 106% |
| CCCCCn1c2ccccc2c2cc(C(=O)N3CCN(C)CC3)ccc21 | 84.7% |
| CCCCCn1c2ccccc2c2cc(CN3CCCCC3)ccc21 | -11.1% |
| COCCCn1c2ccccc2c2cc(C(=O)N3CCCCC3)ccc21 | 63.2% |
| CCCCCn1c2ccccc2c2cc(C(=O)c3ccccc3)ccc21 | 77% |
| CCCCn1c2ccccc2c2cc(C(=O)N3CCCCC3)ccc21 | 84.8% |
| CCCCCn1c2ccccc2c2cc(C(=O)CN3CCCCC3)ccc21 | -20.4% |
| CCCCCn1c2ccccc2c2cc(C(=O)N(CC)CC)ccc21 | 102% |
| COC(=O)CCCn1c2ccccc2c2cc(C(=O)N3CCCCC3)ccc21 | 9.4% |
| CCCCCn1c2ccccc2c2cc(C(=O)N3CCCCC3)ccc21 | 140% |

Test system: not listed separately
Assay: Selectivity ratio of Ki for rat CB1 receptor to Ki for human CB2 receptor
Details: not given

| Structure (SMILES) | Ratio Ki |
| --- | --- |
| CCCCCn1c2ccc(C(=O)N3CCCCC3)cc2c2ccc(OC)cc21 | 1.71 |
| O=C(c1ccc2c(c1)c1ccccc1n2CC1CCOCC1)N1CCCCC1 | 0.98 |
| CCCCCCn1c2ccccc2c2cc(C(=O)N3CCCCC3)ccc21 | 2.51 |
| CCCCCn1c2ccccc2c2cc(C(=O)N3CCS(=O)(=O)CC3)ccc21 | 1.96 |
| CCCCCn1c2ccccc2c2cc(C(=S)N3CCCCC3)ccc21 | 0.82 |
| O=C(c1ccc2c(c1)c1ccccc1n2CCCCl)N1CCCCC1 | 1.4 |
| CCCCCn1c2ccccc2c2cc(C(=O)N3CCN(C)CC3)ccc21 | 3.47 |
| CCCCCn1c2ccccc2c2cc(C(=O)CN3CCN(C)CC3)ccc21 | 3.78 |
| O=C(c1ccc2c(c1)c1ccccc1n2CCCN1CCS(=O)(=O)CC1)N1CCCCC1 | 9.54 |
| CCCn1c2ccccc2c2cc(C(=O)N3CCCCC3)ccc21 | 1.15 |
| CCCCCn1c2ccccc2c2cc(CN3CCCCC3)ccc21 | 0.33 |
| CCCCCn1c2ccccc2c2cc(C(=O)N3CCNCC3)ccc21 | 0.1 |
| COCCCn1c2ccccc2c2cc(C(=O)N3CCCCC3)ccc21 | 8.88 |
| CCCCCn1c2ccccc2c2cc(C(=O)c3ccccc3)ccc21 | 2.88 |
| CCCCn1c2ccccc2c2cc(C(=O)N3CCCCC3)ccc21 | 0.24 |
| O=C(c1ccc2c(c1)c1ccccc1n2Cc1ccccn1)N1CCCCC1 | 1.87 |
| CCCCCn1c2ccccc2c2cc(C(=O)CN3CCCCC3)ccc21 | 3.05 |
| CCCCCn1c2ccccc2c2cc(C(=O)OCc3ccncc3)ccc21 | 0.08 |
| CCOC(=O)CCn1c2ccccc2c2cc(C(=O)N3CCCCC3)ccc21 | 3.79 |
| CCCCCn1c2ccccc2c2cc(C(=O)N(CC)CC)ccc21 | 2.03 |
| COC(=O)CCCn1c2ccccc2c2cc(C(=O)N3CCCCC3)ccc21 | 8.88 |
| CCCCCn1c2ccccc2c2cc(C(=O)NN3CCCCC3)ncc21 | 2.07 |
| CCCCCn1c2ccccc2c2cc(C(=O)N3CCCCC3)ccc21 | 1.05 |

Target: Cannabinoid receptor 1 (Rattus norvegicus, UniProt P20272)
Sequence (P20272 whole entry): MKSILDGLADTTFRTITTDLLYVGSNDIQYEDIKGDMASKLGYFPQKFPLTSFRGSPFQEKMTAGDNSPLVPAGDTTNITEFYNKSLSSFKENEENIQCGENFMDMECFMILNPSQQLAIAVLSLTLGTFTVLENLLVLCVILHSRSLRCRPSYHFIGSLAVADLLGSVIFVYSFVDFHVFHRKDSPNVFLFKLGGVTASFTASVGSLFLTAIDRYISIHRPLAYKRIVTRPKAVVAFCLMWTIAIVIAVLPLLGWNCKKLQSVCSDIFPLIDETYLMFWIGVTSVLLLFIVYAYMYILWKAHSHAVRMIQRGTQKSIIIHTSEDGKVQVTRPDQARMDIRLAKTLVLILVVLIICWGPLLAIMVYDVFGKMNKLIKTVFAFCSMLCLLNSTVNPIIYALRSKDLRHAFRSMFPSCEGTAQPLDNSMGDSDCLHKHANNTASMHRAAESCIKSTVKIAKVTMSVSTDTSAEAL
Assay: Displacement of [3H]-CP55940 from CB1 receptor in rat brain homogenate after 1.5 hrs by microbeta liquid scintillation counting analysis
Type: tissue-based
Details: not given
Summary of the method: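 Membranes from rat brain homogenate (CB1) or HEK293 cells expressing human CB2. […] GF/B filtration, then scintillation counting. […] IC50 by three-parameter logistic fit, Ki by Cheng-Prusoff. Three experiments in triplicate.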

| Structure (SMILES) | Ki |
| --- | --- |
| CCCCCn1c2ccccc2c2cc(C(=O)NCCc3ccc(Cl)cc3)ccc21 | Not Active |
| CC(C)(C)OC(=O)NCCCn1c2ccccc2c2cc(C(=O)N3CCCCC3)ccc21 | Not Active |
| CCCCCn1c2ccccc2c2cc(C(=O)NN3CCCCC3)ccc21 | Not Active |

Same assay, conditions: read-out: Ki

| Structure (SMILES) | Ki |
| --- | --- |
| O=C(c1ccc2c(c1)c1ccccc1n2CC1CCOCC1)N1CCCCC1 | 19.5 nM |
| CCCCCCn1c2ccccc2c2cc(C(=O)N3CCCCC3)ccc21 | 241 nM |
| CCCCCn1c2ccccc2c2cc(C(=O)N3CCS(=O)(=O)CC3)ccc21 | 440 nM |
| CCCCCn1c2ccccc2c2cc(C(=S)N3CCCCC3)ccc21 | 40.6 nM |
| O=C(c1ccc2c(c1)c1ccccc1n2CCCCl)N1CCCCC1 | 124 nM |
| CCCCCn1c2ccccc2c2cc(C(=O)N3CCN(C)CC3)ccc21 | 123 nM |
| CCCCCn1c2ccccc2c2cc(C(=O)CN3CCN(C)CC3)ccc21 | 1500 nM |
| O=C(c1ccc2c(c1)c1ccccc1n2CCCN1CCS(=O)(=O)CC1)N1CCCCC1 | 2380 nM |
| CCCn1c2ccccc2c2cc(C(=O)N3CCCCC3)ccc21 | 600 nM |
| CCCCCn1c2ccccc2c2cc(CN3CCCCC3)ccc21 | 122 nM |
| COCCCn1c2ccccc2c2cc(C(=O)N3CCCCC3)ccc21 | 1440 nM |
| CCCCCn1c2ccccc2c2cc(C(=O)c3ccccc3)ccc21 | 291 nM |
| CCCCn1c2ccccc2c2cc(C(=O)N3CCCCC3)ccc21 | 63 nM |
| O=C(c1ccc2c(c1)c1ccccc1n2Cc1ccccn1)N1CCCCC1 | 403 nM |
| CCCCCn1c2ccccc2c2cc(C(=O)CN3CCCCC3)ccc21 | 3330 nM |
| CCCCCn1c2ccccc2c2cc(C(=O)OCc3ccncc3)ccc21 | 108 nM |
| CCOC(=O)CCn1c2ccccc2c2cc(C(=O)N3CCCCC3)ccc21 | 4980 nM |
| CCCCCn1c2ccccc2c2cc(C(=O)N(CC)CC)ccc21 | 105 nM |
| COC(=O)CCCn1c2ccccc2c2cc(C(=O)N3CCCCC3)ccc21 | 1850 nM |
| CCCCCn1c2ccccc2c2cc(C(=O)NN3CCCCC3)ncc21 | 354 nM |
| CCCCCn1c2ccccc2c2cc(C(=O)N3CCCCC3)ccc21 | 77 nM |

Target: T1, Cannabinoid receptor 2
Assay: Reduction of CP55940-induced human CB2 receptor internalization expressed in HEK293 cells at 3 uM relative to control
Type: cell-based
Set-up: scale not given: the % may be the effect or the level left
Details: not given

| Structure (SMILES) | Activity |
| --- | --- |
| CCCCCn1c2ccc(C(=O)N3CCCCC3)cc2c2ccc(OC)cc21 | Active |
| CCCCCn1c2ccccc2c2cc(C(=O)c3ccccc3)ccc21 | > 50% |

Target: Cannabinoid receptor 1 (Homo sapiens) (UniProt P21554)
Assay: Partial agonist activity at human recombinant CB1 receptor expressed in CHO cells after 1 hr by [35S]GTPgammaS binding assay relative to CP55940
Type: functional, cell-based
Details: not given
Summary of the method: as §2

| Structure (SMILES) | Emax |
| --- | --- |
| CCCCCn1c2ccc(C(=O)N3CCCCC3)cc2c2ccc(OC)cc21 | 30.4% |

Target: T1, Cannabinoid receptor 2
Assay: Inverse agonist activity at human recombinant CB2 receptor expressed in CHO cells after 1 hr by [35S]GTPgammaS binding assay relative to CP55940
Type: functional, cell-based
Details: not given
Summary of the method: as §2

| Structure (SMILES) | Emax |
| --- | --- |
| CCCCCn1c2ccc(C(=O)N3CCCCC3)cc2c2ccc(OC)cc21 | -76.4% |

Target: Cannabinoid receptor 1 (Homo sapiens) (UniProt P21554)
Assay: Agonist activity at human recombinant CB1 receptor expressed in CHO cells after 1 hr by [35S]GTPgammaS binding assay relative to CP55940
Type: functional, cell-based
Details: not given
Summary of the method: as §2

| Structure (SMILES) | Emax |
| --- | --- |
| CCCCCn1c2ccccc2c2cc(C(=O)N3CCCCC3)ccc21 | 73.6% |
